In series [1] the test system is Rattus norvegicus. Description: Dose normalized AUC in Wistar rat at 10 mg/kg, po bid by LC/MS/MS analysis. It is filed as ADME, organism-based. Conditions: in vivo.
The nature of series [2]: Clearance in Balb/c mouse at 5 mg/kg, iv by LC/MS/MS analysis. It is filed as ADME, organism-based. The settings on record: in vivo.
The subject of series [3] is Mus musculus. The series can be described thus: In vivo inhibition of gamma-secretase dependent Notch1 signaling in mouse assessed as effect on Hes1 mRNA level in thymus at 3 to 30 mg/kg, po bid administered at 8 and 16 hrs dosing interval between first and second dose respectively for 11 days measured 16 hrs post last dose on day 12 by RT-PCR analysis. It counts as organism-based. A digest of the protocol: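 Thymus and jejunum excised into RNALater, 4 °C overnight, washed, frozen at −80 °C; total RNA from 10 mg tissue by MagNA Pure LC; Hes1 measured by TaqMan real-time PCR; significance by two-tailed heteroscedastic Student's t-test.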

Series [4] concerns Plasma. The series can be described thus: Cmin in mouse plasma at 30 mg/kg, po bid administered at 8 and 16 hrs dosing interval between first and second dose respectively for 11 days measured predose on day 12 by LC/MS/MS analysis. It counts as ADME, organism-based. The settings on record: in vivo, read-out: Cmin. A digest of the protocol:
(§1)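 Mice gavaged bid in 0.5% MC:0.5% Tween or PEG:D5W 3:1; trough sample taken before the morning dose; 50 μL retro-orbital blood into LiHep tubes, kept on ice, plasma separated at 2823g for 5 min, stored at −20 °C until analysis.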

A short description of series [5]: Drug uptake in Lewis rat spleen at 3 mg/kg, po bid after 24 hrs by LC/MS/MS analysis. It counts as ADME, organism-based. Conditions: read-out: Drug uptake.
The target in series [6] is T1, Signal peptide peptidase-like 2A (Homo sapiens, UniProt Q8TCT8).
T1 sequence (Q8TCT8 whole entry): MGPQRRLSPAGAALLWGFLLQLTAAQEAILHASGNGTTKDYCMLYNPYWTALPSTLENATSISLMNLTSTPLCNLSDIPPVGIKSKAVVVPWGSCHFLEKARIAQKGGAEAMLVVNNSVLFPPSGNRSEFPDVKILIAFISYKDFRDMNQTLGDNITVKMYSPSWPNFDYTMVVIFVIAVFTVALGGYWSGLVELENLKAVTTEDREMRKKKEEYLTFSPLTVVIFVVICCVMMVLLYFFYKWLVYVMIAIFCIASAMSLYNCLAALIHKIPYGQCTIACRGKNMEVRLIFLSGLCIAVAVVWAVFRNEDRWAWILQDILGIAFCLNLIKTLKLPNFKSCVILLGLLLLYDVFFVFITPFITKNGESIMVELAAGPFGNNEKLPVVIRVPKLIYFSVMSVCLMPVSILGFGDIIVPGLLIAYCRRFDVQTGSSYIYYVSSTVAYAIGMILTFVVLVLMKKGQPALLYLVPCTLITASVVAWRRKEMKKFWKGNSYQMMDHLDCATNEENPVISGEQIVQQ
Description: Inhibition of human SPPL2a expressed in HEK293 cells using GAL4-VP16 fusedTNFalpha (1 to 76)-NTF as substrate after 24 hrs by Bright-Glo luciferase reporter gene assay. It counts as cell-based. An outline of the steps:
(§2)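 HEK293 cells transiently transfected with human SPPL2a, VP16-TNFα(aa1-76)-NTF substrate and Gal4-luciferase reporter (SPPL2a), or human Notch1-VP16-Gal4 plus Gal4-luciferase reporter relying on endogenous γ-secretase.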
For orientation: Reporter assays use an easily measured gene product as a stand-in for the process of interest.

For series [7], the system named is Mus musculus. Description: Dose normalized AUC in po dosed Balb/c mouse by LC/MS/MS analysis. It counts as ADME, organism-based. The settings on record: in vivo.
The nature of series [8]: Oral bioavailability in Balb/c mouse by LC/MS/MS analysis. It is filed as ADME, organism-based. Conditions: in vivo.
Series [9] concerns Mus musculus. Description: In vivo inhibition of SPPL2a in mouse assessed as accumulation of CD74/p8 in splenocyte lysate at 10 mg/kg administered via oral gavage as single dose measured 16 hrs post dose by Western blot method relative to control. It counts as functional. A digest of the protocol:
(§3)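 Mice gavaged in 0.5% MC:0.5% Tween or PEG:D5W 3:1. Spleens dissociated, red cells lysed with ACK, 1 × 10^6 cells lysed with protease inhibitors; 18 μg lysate on 10% gel, blotted, CD74 full length and p8 detected with rat anti-mouse CD74 In-1 and Alexa488 anti-rat IgG, LiCor scan; p8/full-length ratio expressed as percent of reference compound ratio.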
On the technique in general: Immunoblotting shows a protein as a band on a membrane.

Series [10] deals with T2, Signal peptide peptidase-like 2A (Mus musculus, UniProt Q9JJF9).
T2 sequence (Q9JJF9 whole entry): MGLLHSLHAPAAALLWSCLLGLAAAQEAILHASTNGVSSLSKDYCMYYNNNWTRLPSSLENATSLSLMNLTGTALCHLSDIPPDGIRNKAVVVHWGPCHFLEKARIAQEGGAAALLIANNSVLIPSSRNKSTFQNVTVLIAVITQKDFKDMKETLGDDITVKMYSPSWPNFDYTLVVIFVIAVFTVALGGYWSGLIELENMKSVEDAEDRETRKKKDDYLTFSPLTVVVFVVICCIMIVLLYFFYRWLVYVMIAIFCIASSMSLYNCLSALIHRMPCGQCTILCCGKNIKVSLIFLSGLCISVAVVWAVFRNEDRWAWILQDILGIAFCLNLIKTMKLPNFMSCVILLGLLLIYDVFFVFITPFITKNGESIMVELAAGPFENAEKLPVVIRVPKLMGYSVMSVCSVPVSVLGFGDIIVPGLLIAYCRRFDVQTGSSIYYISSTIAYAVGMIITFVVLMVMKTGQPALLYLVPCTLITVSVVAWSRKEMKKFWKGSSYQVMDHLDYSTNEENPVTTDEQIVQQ
The series can be described thus: Inhibition of mouse SPPL2a in A20 cells assessed as CD74/p8 accumulation by flow cytometry. It counts as cell-based. For orientation: Flow cytometry measures light scatter and fluorescence of single cells or particles in a stream.

Series [11] is described as follows: Total concentration in Lewis rat blood at 10 mg/kg, po bid after 24 hrs by LC/MS/MS analysis. It is filed as ADME, organism-based. Conditions: read-out: Drug uptake.
The nature of series [12]: Clearance in Wistar rat at 3 mg/kg, iv by LC/MS/MS analysis. It counts as ADME, organism-based. Conditions: in vivo.
Series [13] is described as follows: Inhibition of human gamma-secretase expressed in HEK293 cells using Notch1-VP16-Gal4 as substrate after 24 hrs by Bright-Glo luciferase reporter gene assay. The settings on record: HEK293, 24 h. It counts as cell-based. An outline of the steps: as §2
Series [14] deals with Mus musculus. The series can be described thus: In vivo inhibition of SPPL2a in mouse assessed as accumulation of CD74/p8 in splenocyte lysate at 40 mg/kg administered via oral gavage as single dose measured 16 hrs post dose by Western blot method. It is filed as functional, organism-based. A digest of the protocol:
as §3

Series [15] has as its system Plasma. Description: Cmin in mouse plasma at 10 mg/kg, po bid administered at 8 and 16 hrs dosing interval between first and second dose respectively for 11 days measured predose on day 12 by LC/MS/MS analysis. Conditions: in vivo, read-out: Cmin. It is filed as ADME, organism-based. An outline of the steps:
as §1

The nature of series [16]: Total plasma concentration in mouse at 10 mg/kg administered via oral gavage measured after 16 hrs post dose by LC/MS/MS analysis. It counts as ADME, organism-based. A digest of the protocol:
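Mice dosed by oral gavage in 0.5% MC:0.5% Tween or PEG:D5W 3:1. 50 μL blood taken retro-orbitally into LiHep tubes; in chronically dosed animals the trough sample came before the morning dose. Kept on ice, plasma separated by centrifugation at 2823g, 5 min, stored at −20 °C until analysis.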

Series [17] is described as follows: Drug uptake in mouse spleen at 10 mg/kg, po administered as single dose after 4 hrs by LC/MS/MS analysis. Conditions: read-out: Drug uptake. It counts as ADME, organism-based.
A short description of series [18]: Total plasma concentration in mouse at 30 mg/kg, po administered as single dose after 4 hrs by LC/MS/MS analysis. It is filed as ADME, organism-based.

Active and inactive are the calls of the source. No cut-off for these calls is given here.

In general, clearance refers to a measure of how efficiently the substance is removed, as volume per time. Higher therefore signals a high capacity for elimination. Broadly, the IC50 is the concentration at which inhibition is half-maximal. As a reminder, the bioavailability is the share of a dose that reaches the circulation, judged against a reference dose that is usually intravenous. Usually inhibition in vivo stands for the share of the control response that was lost under treatment. As to `Cc1ncc(F)cc1NC(=O)C[C@H](C(=O)N[C@@H]1C(=O)N2CC3(CC3)CN2C(=O)c2ccccc21)C1CC1`, the AUC/dose in series [1] came to 8787 nM·h; in series [7] it was 6071 nM·h. Besides, the clearance is 5 mL/min/kg in series [2] and 6 mL/min/kg in [12]. In addition, in [3], the Activity entry is given as “Non-Toxic”. Moreover, the concentration in series [4] is 1100 nM; in series [15] it was 66 nM. Moreover, the concentration at 24 h in series [5] came to 860 nM; in series [11], 1390 nM. Further, the values for the IC50 in [6], in [10] and in series [13] were 77 nM, 137 nM and 6100 nM, respectively. The molecule also displayed a bioavailability in [8] of 94%. For the same molecule, the inhibition in vivo at 10 mg/kg in [9] is 50%. The inhibition result in series [14] is “Active”. Besides, the concentration at 16 h in series [16] worked out at 11.8 nM.
The molecule `Cc1ccccc1NC(=O)C[C@@H](C)C(=O)N[C@@H]1C(=O)N2CCCN2Cc2ccccc21` yielded a clearance in series [2] of 46 mL/min/kg. For the same molecule, the IC50 in series [6] was determined as 35 nM; in series [10], 370 nM; in [13] it was 1860 nM. In series [7], this molecule registered an AUC/dose of 908 nM·h. In series [8], the bioavailability came out at 100%. Also, the figures for the concentration at 4 h in series [17] and in series [18] were 127 nM and 500 nM, respectively.

The record behind these values is ChEMBL document CHEMBL4043282, “Discovery of the First Potent, Selective, and Orally Bioavailable Signal Peptide Peptidase-Like 2a (SPPL2a) Inhibitor Displaying Pronounced Immunomodulatory Effects In Vivo” (J Med Chem, 2018).
